Results as given in PMC12570389 (RSC Advances, 2025).
pIC50: −log10 of the molar value. “Also recorded” adds a separate entry of the source.

Experiments:
CCR2 = details: Table S5C training set of 3D-QSAR; ref BindingDB; cited from earlier work
[1] = system: Human diploid fibroblasts (MRC-5); assay: CCK8 viability assay in TGF-β-induced pulmonary fibrosis cell model; format: cell-based
How it was run: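 MRC-5 fibroblasts were seeded at 2000 cells/well and given TGF-β (10 ng mL−1) for 48 h to build the fibrosis model. Test compound was dissolved in DMSO, diluted in DMEM and applied at 0, 1, 1.25, 2.5, 5, 10, 25, 50 and 100 μmol for 48 h, with a reference antifibrotic as positive control. CCK8 (10% volume) was added, plates incubated 3 h in the dark, and A450 read.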

MRC-5 cells = assay: Hydroxyproline content in TGF-β-stimulated MRC-5 cells; format: cell-based, human; details: 17 (50 μM), 67 (100 μM), nintedanib (10 μM), 48 hours, vs TGF-β model
How it was run: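 TGF-β (10 ng mL−1, 48 h) stimulated MRC-5 fibrosis model cells were then exposed to test compound at a single concentration (50 or 100 μM), or to a reference antifibrotic at 10 μM, for 48 h. Hydroxyproline content was compared with the TGF-β-stimulated model.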

COL1A1 = assay: RT-qPCR of COL1A1 mRNA in TGF-β-stimulated MRC-5 cells; format: cell-based, human; details: 17 (50 μM), 67 (100 μM), nintedanib (10 μM), 48 hours, vs TGF-β model

| SMILES | pIC50 (CCR2) | proliferation / 48-hour cell inhibition rate (CCK8) ([1]; TGF-β (10 ng mL^−1) induced MRC-5, 48-hour drug treatment, 0-100 μmol) | cytotoxic effect on the pulmonary fibrosis cell model, comparison ([1]; TGF-β induced MRC-5, 48 h, CCK8) | hydroxyproline (MRC-5 cells) | expression of COL1A1 (COL1A1) |
| --- | --- | --- | --- | --- | --- |
| Cc1ccc(-c2ccc3c(c2)C=C(C(=O)Nc2ccc(C[N+](C)(C)C4CCOCC4)cc2)CCC3)cc1 [BDBM50088301] | 10.52 |  |  |  |  |
| COC(=O)c1ccc2c(c1)NC(=O)/C2=C(\Nc1ccc(N(C)C(=O)CN2CCN(C)CC2)cc1)c1ccccc1 [nintedanib] |  | effectively suppressed the proliferation; also recorded: concentration-dependent increase in their inhibitory effects | even stronger cytotoxic effect than compound 17 | significantly decreased | significantly decreased |
